Active and inactive are the calls of the source. The calls are words filed in the database; no cut-off is given here.
Assays:
RAW264.7 [1] = test: Inhibition of LPS-induced IL6 production in mouse RAW264.7 cells preincubated for 30 mins prior to LPS challenge measured after 24 hrs by ELISA; format: functional, cell-based
Outline: (§1)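 RAW 264.7 cells (ATCC) were grown in DMEM with 10% FBS and penicillin/streptomycin at 37 °C, 5% CO2. Cells were seeded at 400,000/well and incubated for 24 h, pretreated with compound for 30 min, then given 0.5 µg/mL LPS for 24 h. Medium TNF-α or IL-6 was measured by ELISA and normalized to total protein of viable cell pellets.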

RAW264.7 [2] = test: Inhibition of LPS-induced TNF-alpha production in mouse RAW264.7 cells preincubated for 30 mins prior to LPS challenge measured after 24 hrs by ELISA; format: functional, cell-based; outline: as §1
RAW264.7 [3] = test: Inhibition of LPS-induced IL6 production in mouse RAW264.7 cells at 10 uM preincubated for 30 mins prior to LPS challenge measured after 24 hrs by ELISA; format: functional; outline: as §1
RAW264.7 [4] = test: Inhibition of LPS-induced TNF-alpha production in mouse RAW264.7 cells at 10 uM preincubated for 30 mins prior to LPS challenge measured after 24 hrs by ELISA; format: functional; outline: as §1
[5] = Mus musculus, RAW264.7, read-out: IC50

Compound | inhibition at 10 µM (RAW264.7 [3]) | inhibition at 10 µM (RAW264.7 [4]) | other results
CCC(=O)Nc1ccc2c(c1)cc(C(=O)Nc1ccc(N3CCN(C)CC3)cc1)n2Cc1ccc(C(F)(F)F)cc1 |  |  | IC50 (RAW264.7 [1]; [5]): 3.33 µM; IC50 (RAW264.7 [2]; [5]): 4.1 µM
CN1CCN(c2ccc(NC(=O)c3cc4cc([N+](=O)[O-])ccc4n3Cc3ccc(Cl)cc3)cc2)CC1 | 97.2% | 67% | 
CN1CCN(c2ccc(NC(=O)c3cc4cc([N+](=O)[O-])ccc4[nH]3)cc2)CC1 | 91% | 62.5% | 
CCOc1ccc(NC(=O)c2cc3cc([N+](=O)[O-])ccc3[nH]2)cc1 | 41.1% | 33.8% | 
COc1ccc(Cn2c(C(=O)Nc3ccc(N4CCN(C)CC4)cc3)cc3cc([N+](=O)[O-])ccc32)cc1 | 64.3% | 41.4% | 
O=C(Nc1ccc(OCc2cccc(F)c2)c(Cl)c1)c1cc2cc([N+](=O)[O-])ccc2[nH]1 |  |  | inhibition (RAW264.7 [3]): inactive; inhibition (RAW264.7 [4]): inactive
CN1CCN(c2ccc(NC(=O)c3cc4cc(NC(=O)CCl)ccc4n3Cc3ccc(C(F)(F)F)cc3)cc2)CC1 |  |  | IC50 (RAW264.7 [1]; [5]): 2.99 µM; IC50 (RAW264.7 [2]; [5]): 6.03 µM
CN1CCN(c2ccc(NC(=O)c3cc4cc(N)ccc4n3Cc3ccc(C(F)(F)F)cc3)cc2)CC1 |  |  | IC50 (RAW264.7 [1]; raw264.7): Not Active; IC50 (RAW264.7 [2]; raw264.7): Not Active
CN1CCN(c2ccc(NC(=O)c3cc4cc([N+](=O)[O-])ccc4n3Cc3ccc(C(F)(F)F)cc3)cc2)CC1 | 98.7% | 75.1% | IC50 (RAW264.7 [1]; [5]): 5.09 µM; IC50 (RAW264.7 [2]; [5]): 2.74 µM
C=CCn1c(C(=O)Nc2ccc(N3CCN(C)CC3)cc2)cc2cc([N+](=O)[O-])ccc21 | 58.2% | 12.7% | 
O=C(Nc1ccc(OCc2ccc(Cl)cc2)cc1)c1cc2cc([N+](=O)[O-])ccc2[nH]1 | 4.28% |  | inhibition (RAW264.7 [4]): inactive
COc1cc(NC(=O)c2cc3cc([N+](=O)[O-])ccc3[nH]2)cc(OC)c1 | 31.3% | 17.2% | 
O=C(Nc1ccccc1)c1cc2cc([N+](=O)[O-])ccc2[nH]1 | 49.6% | 17.5% | 
COc1cc(NC(=O)c2cc3cc([N+](=O)[O-])ccc3[nH]2)cc(OC)c1OC | 62.3% | 45.8% | 
C=CC(=O)Nc1ccc2c(c1)cc(C(=O)Nc1ccc(N3CCN(C)CC3)cc1)n2Cc1ccc(C(F)(F)F)cc1 |  |  | IC50 (RAW264.7 [1]; [5]): 6.28 µM; IC50 (RAW264.7 [2]; [5]): 1.05 µM
COc1ccc(CCNC(=O)c2cc3cc([N+](=O)[O-])ccc3[nH]2)cc1 | 11.8% | 9.75% | 
COc1ccc(NC(=O)c2cc3cc([N+](=O)[O-])ccc3[nH]2)cc1 | 52.8% | 8.17% | 
COc1cccc(COc2ccc(NC(=O)c3cc4cc([N+](=O)[O-])ccc4[nH]3)cc2Cl)c1 | 21.9% |  | inhibition (RAW264.7 [4]): inactive
O=C(Nc1ccc(N2CCOCC2)cc1)c1cc2cc([N+](=O)[O-])ccc2[nH]1 | 38% | 18% | 

From ChEMBL document CHEMBL3822416, “Design, Synthesis, and Structure-Activity Relationship Study of Novel Indole-2-carboxamide Derivatives as Anti-inflammatory Agents for the Treatment of Sepsis” (J Med Chem, 2016)
